Assay results of several laboratories.
Protocols differ between the studies behind these lines.
Organism: Aspergillus niger
Effect on: microbial growth

Compound | technique | strain | concentration | measurement | value
Cc1ccc(C)n1-c1ccc(-c2n[nH]c(=S)[nH]2)cc1 | broth dilution | ATCC6275 | – | MIC | > 500 µg/mL
O=C1NN=C(N=Cc2ccccc2)C1=NNn1c(-c2ccccc2)nc2ccccc2c1=O | broth dilution | – | – | MIC | 57.1 µM
Cc1cc(=O)[nH]n1C(=O)c1ccc(-n2c(C)ccc2C)cc1 | broth dilution | ATCC6275 | – | MIC | 250 µg/mL
Cc1ccc2nc(-c3cc(Br)ccc3O)[nH]c2c1 | – | ATCC16404 | – | MIC | 256 µg/mL
O=C1NN=C(N=Cc2ccc(O)cc2O)C1=NNn1c(-c2ccccc2)nc2ccccc2c1=O | broth dilution | – | – | MIC | 107 µM
Clc1ccccc1C(c1ccccc1)(c1ccccc1)n1ccnc1 | disc diffusion | – | 20000 µg/mL | inhibition zone | 25 mm
CC1=NN(CNC(=O)c2ccccc2)C(=O)C1=NNn1c(-c2ccccc2)nc2ccccc2c1=O | broth dilution | – | – | MIC | 104 µM
Cc1ccc(C)n1-c1ccc(-c2nnc(-c3ccc(Br)cc3)[nH]2)cc1 | broth dilution | ATCC6275 | – | MIC | 4 µg/mL
Clc1ccccc1C(c1ccccc1)(c1ccccc1)n1ccnc1 | disc diffusion | – | 100 µg/mL | inhibition zone | 18 mm
CSc1ccc(-c2nc3ccc(C)cc3[nH]2)cc1 | – | ATCC16404 | – | MIC | 64 µg/mL
CC1=NN(CNC(=O)c2ccccn2)C(=O)C1=NNn1c(-c2ccccc2)nc2ccccc2c1=O | broth dilution | – | – | MIC | 104 µM
Oc1ccc(Br)cc1-c1nc2ccccc2[nH]1 | – | ATCC16404 | – | MIC | 512 µg/mL
Cc1ccc(C)n1-c1ccc(-c2nnc(S)s2)cc1 | broth dilution | ATCC6275 | – | MIC | 125 µg/mL
Cc1ccc2nc(-c3ccc(Cl)c(Cl)c3)[nH]c2c1 | – | ATCC16404 | – | MIC | 32 µg/mL
O=C(O)c1cn(C2CC2)c2cc(N3CCNCC3)c(F)cc2c1=O | broth dilution | – | – | MIC | 25.5 µM
Cc1ccc2nc(-c3ccco3)n(Cc3ccccc3)c2c1 | – | ATCC16404 | – | MIC | 512 µg/mL
Cc1ccc(C)n1-c1ccc(-c2nnc(-c3ccc(O)cc3)[nH]2)cc1 | broth dilution | ATCC6275 | – | MIC | 31.2 µg/mL
